{
  "source": "ChEMBL document CHEMBL5724801",
  "about": "“EUbOPEN Chemogenomics Library - Multiplex” (2024)",
  "key": {"[1]": {"tested_on": "Fibroblast", "test": "Multiplex assay against human fibroblast", "type": "toxicity, cell-based", "method_in_brief": "(§1)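 Phenotypes for tubulin, mitochondrial mass and membrane permeability are expressed as per cents of healthy-nucleus cells. Cells were stained live at seeding with Hoechst33342, BioTracker Green Microtubule Cytoskeleton Dye, MitoTracker Red and Annexin V Alexa Fluor 680, then imaged after compound addition on a CQ1 microscope at 37°C and 5% CO2. Machine-learning gating in CellPathfinder separated Hoechst high-intensity objects from normal cells, divided normal cells by nuclear state (healthy, pyknosed, fragmented) and divided pyknosed cells into mitotic or apoptotic.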"}, "[2]": {"tested_on": "HEK-293T", "test": "Multiplex assay against HEK293T", "type": "toxicity, cell-based", "settings": "human", "method_in_brief": "as §1"}, "[3]": {"settings": "12 h, 1 µM, compound concentration 1 uM"}, "[4]": {"settings": "12 h, 10 µM, compound concentration 10 uM"}, "[5]": {"settings": "24 h, 1 µM, compound concentration 1 uM"}, "[6]": {"settings": "24 h, 10 µM, compound concentration 10 uM"}, "[7]": {"settings": "48 h, 1 µM, compound concentration 1 uM"}, "[8]": {"settings": "48 h, 10 µM, compound concentration 10 uM"}},
  "note": "“And” between values parts separate entries of the source, which are not always exact repeats. Equal values may be shown once.",
  "data": [
    {"smiles": "CC(C)Oc1ccc(F)c(-c2cnc(N)c(C(=O)Nc3cnccc3N3CCC[C@@H](C(=O)O)C3)n2)c1", "values": [
      {"measurement": "Population Apoptotic (%)", "setting": "[1]; [3]", "result": "23.53% and 20.59%"},
      {"measurement": "Population Fragmented Nuclei (%)", "setting": "[1]; [3]", "result": "23.08% and 16.74%"},
      {"measurement": "Population Healthy Nuclei (%)", "setting": "[1]; [3]", "result": "53.85% and 68.67%"},
      {"measurement": "Population Hoechst High Intensity Objects (%)", "setting": "[1]; [3]", "result": 0, "unit": "%"},
      {"measurement": "Population Membrane Permeable-Phenotype (%)", "setting": "[1]; [3]", "result": "1.68% and 3.12%"},
      {"measurement": "Population Mitochondria Different-Phenotype (%)", "setting": "[1]; [3]", "result": "7.56% and 5.62%"},
      {"measurement": "Population Mitotic Cells (%)", "setting": "[1]; [3]", "result": "76.47% and 79.41%"},
      {"measurement": "Population Normal (%)", "setting": "[1]; [3]", "result": 100, "unit": "%"},
      {"measurement": "Population Pyknosed Nuclei (%)", "setting": "[1]; [3]", "result": "23.08% and 14.59%"},
      {"measurement": "Population Tubulin-Different-Phenotype (%)", "setting": "[1]; [3]", "result": "15.97% and 18.12%"},
      {"measurement": "Total Cell Count", "setting": "[1]; [3]", "result": "221 and 233"},
      {"measurement": "Population Apoptotic (%)", "setting": "[1]; [4]", "result": "16.67% and 33.33%"},
      {"measurement": "Population Fragmented Nuclei (%)", "setting": "[1]; [4]", "result": "29.81% and 29.75%"},
      {"measurement": "Population Healthy Nuclei (%)", "setting": "[1]; [4]", "result": "60.87% and 65.82%"},
      {"measurement": "Population Hoechst High Intensity Objects (%)", "setting": "[1]; [4]", "result": 0, "unit": "%"},
      {"measurement": "Population Membrane Permeable-Phenotype (%)", "setting": "[1]; [4]", "result": "16.33% and 15.38%"},
      {"measurement": "Population Mitochondria Different-Phenotype (%)", "setting": "[1]; [4]", "result": "5.61% and 3.53%"},
      {"measurement": "Population Mitotic Cells (%)", "setting": "[1]; [4]", "result": "83.33% and 66.67%"},
      {"measurement": "Population Normal (%)", "setting": "[1]; [4]", "result": 100, "unit": "%"},
      {"measurement": "Population Pyknosed Nuclei (%)", "setting": "[1]; [4]", "result": "9.32% and 4.43%"},
      {"measurement": "Population Tubulin-Different-Phenotype (%)", "setting": "[1]; [4]", "result": "45.92% and 79.17%"},
      {"measurement": "Total Cell Count", "setting": "[1]; [4]", "result": "322 and 474"},
      {"measurement": "Population Fragmented Nuclei (%)", "setting": "[1]; [5]", "result": "24.16% and 21.57%"},
      {"measurement": "Population Healthy Nuclei (%)", "setting": "[1]; [5]", "result": "52.79% and 67.45%"},
      {"measurement": "Population Hoechst High Intensity Objects (%)", "setting": "[1]; [5]", "result": 0, "unit": "%"},
      {"measurement": "Population Membrane Permeable-Phenotype (%)", "setting": "[1]; [5]", "result": "4.23% and 3.49%"},
      {"measurement": "Population Mitochondria Different-Phenotype (%)", "setting": "[1]; [5]", "result": "2.11% and 4.65%"},
      {"measurement": "Population Mitotic Cells (%)", "setting": "[1]; [5]", "result": "93.55% and 71.43%"},
      {"measurement": "Population Normal (%)", "setting": "[1]; [5]", "result": 100, "unit": "%"},
      {"measurement": "Population Pyknosed Nuclei (%)", "setting": "[1]; [5]", "result": "23.05% and 10.98%"},
      {"measurement": "Population Tubulin-Different-Phenotype (%)", "setting": "[1]; [5]", "result": "14.79% and 23.26%"},
      {"measurement": "Total Cell Count", "setting": "[1]; [5]", "result": "269 and 255"},
      {"measurement": "Population Apoptotic (%)", "setting": "[1]; [6]", "result": "11.11% and 17.65%"},
      {"measurement": "Population Fragmented Nuclei (%)", "setting": "[1]; [6]", "result": "39.53% and 37.88%"},
      {"measurement": "Population Healthy Nuclei (%)", "setting": "[1]; [6]", "result": "53.49% and 59.43%"},
      {"measurement": "Population Hoechst High Intensity Objects (%)", "setting": "[1]; [6]", "result": 0, "unit": "%"},
      {"measurement": "Population Membrane Permeable-Phenotype (%)", "setting": "[1]; [6]", "result": "13.04% and 18.13%"},
      {"measurement": "Population Mitochondria Different-Phenotype (%)", "setting": "[1]; [6]", "result": "11.11% and 4.27%"},
      {"measurement": "Population Mitotic Cells (%)", "setting": "[1]; [6]", "result": "88.89% and 82.35%"},
      {"measurement": "Population Normal (%)", "setting": "[1]; [6]", "result": 100, "unit": "%"},
      {"measurement": "Population Pyknosed Nuclei (%)", "setting": "[1]; [6]", "result": "6.98% and 2.69%"},
      {"measurement": "Population Tubulin-Different-Phenotype (%)", "setting": "[1]; [6]", "result": "58.94% and 76%"},
      {"measurement": "Total Cell Count", "setting": "[1]; [6]", "result": "387 and 631"},
      {"measurement": "Population Apoptotic (%)", "setting": "[1]; [7]", "result": "11.96% and 8.33%"},
      {"measurement": "Population Fragmented Nuclei (%)", "setting": "[1]; [7]", "result": "17.32% and 18.8%"},
      {"measurement": "Population Healthy Nuclei (%)", "setting": "[1]; [7]", "result": "61.43% and 70.94%"},
      {"measurement": "Population Hoechst High Intensity Objects (%)", "setting": "[1]; [7]", "result": 0, "unit": "%"},
      {"measurement": "Population Membrane Permeable-Phenotype (%)", "setting": "[1]; [7]", "result": "1.88% and 3.61%"},
      {"measurement": "Population Mitochondria Different-Phenotype (%)", "setting": "[1]; [7]", "result": "6.39% and 2.41%"},
      {"measurement": "Population Mitotic Cells (%)", "setting": "[1]; [7]", "result": "88.04% and 91.67%"},
      {"measurement": "Population Normal (%)", "setting": "[1]; [7]", "result": 100, "unit": "%"},
      {"measurement": "Population Pyknosed Nuclei (%)", "setting": "[1]; [7]", "result": "21.25% and 10.26%"},
      {"measurement": "Population Tubulin-Different-Phenotype (%)", "setting": "[1]; [7]", "result": "24.06% and 42.97%"},
      {"measurement": "Total Cell Count", "setting": "[1]; [7]", "result": "433 and 351"},
      {"measurement": "Population Apoptotic (%)", "setting": "[1]; [8]", "result": "25% and 75%"},
      {"measurement": "Population Fragmented Nuclei (%)", "setting": "[1]; [8]", "result": "43.91% and 38.05%"},
      {"measurement": "Population Healthy Nuclei (%)", "setting": "[1]; [8]", "result": "54.09% and 60.35%"},
      {"measurement": "Population Hoechst High Intensity Objects (%)", "setting": "[1]; [8]", "result": 0, "unit": "%"},
      {"measurement": "Population Membrane Permeable-Phenotype (%)", "setting": "[1]; [8]", "result": "15.74% and 24.56%"},
      {"measurement": "Population Mitochondria Different-Phenotype (%)", "setting": "[1]; [8]", "result": "9.88% and 3.1%"},
      {"measurement": "Population Mitotic Cells (%)", "setting": "[1]; [8]", "result": "75% and 25%"},
      {"measurement": "Population Normal (%)", "setting": "[1]; [8]", "result": 100, "unit": "%"},
      {"measurement": "Population Pyknosed Nuclei (%)", "setting": "[1]; [8]", "result": "2% and 1.6%"},
      {"measurement": "Population Tubulin-Different-Phenotype (%)", "setting": "[1]; [8]", "result": "61.73% and 91.37%"},
      {"measurement": "Total Cell Count", "setting": "[1]; [8]", "result": "599 and 749"},
      {"measurement": "Population Apoptotic (%)", "setting": "[2]; [3]", "result": "7.53% and 11.02%"},
      {"measurement": "Population Fragmented Nuclei (%)", "setting": "[2]; [3]", "result": "1.12% and 6.54%"},
      {"measurement": "Population Hoechst High Intensity Objects (%)", "setting": "[2]; [3]", "result": "0.28% and 0%"},
      {"measurement": "Population Membrane Permeable-Phenotype (%)", "setting": "[2]; [3]", "result": "0% and 4%"},
      {"measurement": "Population Mitochondria Different-Phenotype (%)", "setting": "[2]; [3]", "result": "34.13% and 12%"},
      {"measurement": "Population Mitotic Cells (%)", "setting": "[2]; [3]", "result": "92.47% and 88.98%"},
      {"measurement": "Population Normal (%)", "setting": "[2]; [3]", "result": "99.72% and 100%"},
      {"measurement": "Population Pyknosed Nuclei (%)", "setting": "[2]; [3]", "result": "40.78% and 77.12%"},
      {"measurement": "Total Cell Count", "setting": "[2]; [3]", "result": "359 and 153"},
      {"measurement": "Population Apoptotic (%)", "setting": "[2]; [4]", "result": "24.14% and 33.33%"},
      {"measurement": "Population Fragmented Nuclei (%)", "setting": "[2]; [4]", "result": "7.04% and 7.45%"},
      {"measurement": "Population Hoechst High Intensity Objects (%)", "setting": "[2]; [4]", "result": "1.97% and 0%"},
      {"measurement": "Population Membrane Permeable-Phenotype (%)", "setting": "[2]; [4]", "result": "4.08% and 0%"},
      {"measurement": "Population Mitochondria Different-Phenotype (%)", "setting": "[2]; [4]", "result": "31.63% and 17.39%"},
      {"measurement": "Population Mitotic Cells (%)", "setting": "[2]; [4]", "result": "75.86% and 66.67%"},
      {"measurement": "Population Normal (%)", "setting": "[2]; [4]", "result": "98.03% and 100%"},
      {"measurement": "Population Pyknosed Nuclei (%)", "setting": "[2]; [4]", "result": "43.72% and 78.26%"},
      {"measurement": "Population Tubulin-Different-Phenotype (%)", "setting": "[2]; [4]", "result": "70.41% and 47.83%"},
      {"measurement": "Total Cell Count", "setting": "[2]; [4]", "result": "203 and 161"},
      {"measurement": "Population Apoptotic (%)", "setting": "[2]; [5]", "result": "17% and 27.27%"},
      {"measurement": "Population Fragmented Nuclei (%)", "setting": "[2]; [5]", "result": "0.79% and 9.15%"},
      {"measurement": "Population Hoechst High Intensity Objects (%)", "setting": "[2]; [5]", "result": 0, "unit": "%"},
      {"measurement": "Population Membrane Permeable-Phenotype (%)", "setting": "[2]; [5]", "result": "1.73% and 0%"},
      {"measurement": "Population Mitochondria Different-Phenotype (%)", "setting": "[2]; [5]", "result": "12.59% and 10%"},
      {"measurement": "Population Mitotic Cells (%)", "setting": "[2]; [5]", "result": "83% and 72.73%"},
      {"measurement": "Population Normal (%)", "setting": "[2]; [5]", "result": 100, "unit": "%"},
      {"measurement": "Population Tubulin-Different-Phenotype (%)", "setting": "[2]; [5]", "result": "24.69% and 10%"}
    ]}
  ]
}
